pIC50: −log10 of the molar value. The source made the active and inactive calls. The calls are words filed in the database; no cut-off is given here.
Tests used:
[1] = Cytotoxicity against human vinblastine-resistant KBV1 cells after 72 hrs by MTT assay; type: functional, cell-based; conditions: KB-V1, 72 h
In short: (§1)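 MTT assay. Cells seeded and cultured 24 h, then exposed to compound for 24, 48 or 72 h. MTT added to a final 0.05% (HL-60, 518A2) or 0.1% (KB-V1, MCF-7) for 2 h. Formazan dissolved in 10% SDS/DMSO with 0.6% acetic acid; absorbance read at 570 nm against 630 nm background. Viability taken relative to untreated controls (100%). IC50 from concentration-response curves, mean ± SD of four independent experiments.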

[2] = Cytotoxicity against human 518A2 cells assessed as increase in ROS production at 5 uM after 72 hrs by NBT reduction assay relative to control; type: functional
In short: (§2)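 NBT assay. HL-60 cells (0.5×10⁶/mL) or trypsinised 518A2 cells (5×10⁴/mL) pre-incubated 24 h at 37 °C, then given compound at a final 5 µM for 24 or 72 h. Medium removed; cells incubated with 0.1% NBT for 1 h (HL-60) or 4 h (518A2). Diformazan dissolved in 2 M KOH/DMSO; A630 read against 405 nm. Given as % of untreated controls; double quadruplicates.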

[3] = system: 518A2; experiment: Induction of apoptosis in human 518A2 cells assessed as appearance of intact mitochondria in cytosol at 5 uM after 18 hrs using JC1 dye relative to control; type: functional
In short: (§3)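 Mitochondrial membrane potential measured with JC-1. Cells exposed to 5 µM compound for 6 or 18 h, pelleted at 400 g, stained with 0.2× JC-1 at 37 °C for 15 min (HL-60) or 35 min (518A2), washed and resuspended in PBS. Red fluorescence (ex 585/em 590 nm) and green (ex 510/em 527 nm) read; red/green ratio relative to untreated controls (100%). Mean ± SD, four independent experiments.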

[4] = system: HL-60; experiment: Cytotoxicity against human HL60 cells assessed as increase in ROS production at 5 uM after 72 hrs by NBT reduction assay relative to control; type: functional; in short: as §2
[5] = Cytotoxicity against human 518A2 cells after 48 hrs by MTT assay; type: functional, cell-based; conditions: 518A2, 48 h; in short: as §1
[6] = Cytotoxicity against human 518A2 cells after 72 hrs by MTT assay; type: functional, cell-based; conditions: 518A2, 72 h; in short: as §1
[7] = system: HL-60; experiment: Induction of apoptosis in human HL60 cells assessed as appearance of intact mitochondria in cytosol at 5 uM after 6 hrs using JC1 dye relative to control; type: functional; in short: as §3
[8] = system: MCF7; experiment: Cytotoxicity against human topotecan-resistant MCF7 cells after 72 hrs by MTT assay; type: functional, cell-based; conditions: MCF7, 72 h; in short: as §1
[9] = system: HL-60; experiment: Cytotoxicity against human HL60 cells after 48 hrs by MTT assay; type: functional, cell-based; conditions: HL-60, 48 h; in short: as §1
[10] = Cytotoxicity against human 518A2 cells after 24 hrs by MTT assay; type: functional, cell-based; conditions: 518A2, 24 h; in short: as §1
[11] = system: MCF7; experiment: Cytotoxicity against human topotecan-resistant MCF7 cells after 24 hrs by MTT assay; type: functional, cell-based; conditions: MCF7, 24 h; in short: as §1
[12] = system: HL-60; experiment: Cytotoxicity against human HL60 cells assessed as increase in ROS production at 5 uM after 24 hrs by NBT reduction assay relative to control; type: functional; in short: as §2
[13] = system: MCF7; experiment: Cytotoxicity against human topotecan-resistant MCF7 cells after 48 hrs by MTT assay; type: functional, cell-based; conditions: MCF7, 48 h; in short: as §1
[14] = Cytotoxicity against human vinblastine-resistant KBV1 cells after 48 hrs by MTT assay; type: functional, cell-based; conditions: KB-V1, 48 h; in short: as §1
[15] = system: HL-60; experiment: Cytotoxicity against human HL60 cells after 72 hrs by MTT assay; type: functional, cell-based; conditions: HL-60, 72 h; in short: as §1
[16] = system: HL-60; experiment: Cytotoxicity against human HL60 cells after 24 hrs by MTT assay; type: functional, cell-based; conditions: HL-60, 24 h; in short: as §1
[17] = system: HL-60; experiment: Induction of apoptosis in human HL60 cells assessed as appearance of intact mitochondria in cytosol at 5 uM after 18 hrs using JC1 dye relative to control; type: functional; in short: as §3
[18] = system: 518A2; experiment: Induction of apoptosis in human 518A2 cells assessed as appearance of intact mitochondria in cytosol at 5 uM after 6 hrs using JC1 dye relative to control; type: functional; in short: as §3
[19] = Cytotoxicity against human vinblastine-resistant KBV1 cells after 24 hrs by MTT assay; type: functional, cell-based; conditions: KB-V1, 24 h; in short: as §1
[20] = Cytotoxicity against human 518A2 cells assessed as increase in ROS production at 5 uM after 24 hrs by NBT reduction assay relative to control; type: functional; in short: as §2
[21] = system: HL-60; experiment: Induction of apoptosis in human HL60 cells assessed as increase of caspase 3 activity at 5 uM after 8 to 18 hrs by luminometric assay; type: functional, cell-based
In short: (§4)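 HL-60 and 518A2 cells treated with 5 µM compound and sampled at intervals from 1 to 24 h. Lysed in 50 mM Tris-HCl pH 7.4, 150 mM NaCl, 1% Triton X-100 with protease inhibitors for 15 min at 4 °C, spun at 800 g. Protein measured by Bradford. Caspase-3/7, -8 and -9 activities read with luminogenic peptide substrates; reported as relative luminescence.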

[22] = system: 518A2; experiment: Induction of apoptosis in human 518A2 cells assessed as increase of ratio of Bax to Bcl-2 mRNA expression at 5 uM after 6 to 18 hrs by RT-PCR analysis; type: functional, cell-based
In short: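 518A2 cells exposed to 5 µM compound for 6 h or 18 h. bax and bcl-2 mRNA quantified by real-time PCR, normalised to GAPDH, and expressed as the bax/bcl-2 ratio.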

[23] = system: HL-60; experiment: Induction of apoptosis in human HL60 cells assessed as DNA ladder formation at 5 uM after 24 hrs by agarose gel electrophoresis; type: functional, cell-based
In short: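 HL-60 cells incubated with 5 µM compound for 24 h, then examined for DNA ladder patterns.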

[24] = system: HL-60; experiment: Induction of apoptosis in human HL60 cells assessed as increase of ratio of Bax to Bcl-2 mRNA expression at 5 uM after 6 to 18 hrs by RT-PCR analysis; type: functional, cell-based
In short: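 Real-time PCR of bax and bcl-2 mRNA in HL-60 cells after 6 h and 18 h exposure to test compound. Each gene was normalised to GAPDH, and the bax/bcl-2 expression ratio was reported.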

[25] = system: HL-60; experiment: Induction of apoptosis in human HL60 cells assessed as increase of caspase 9 activity at 5 uM measured up to 24 hrs by luminometric assay; type: functional, cell-based
In short: (§5)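 HL-60 leukaemia cells were treated with test compound and sampled at intervals from 1 to 24 h. Protein was measured by Bradford. Caspase-9 (Caspase-Glo 8 for line 1) was read from a luminogenic peptide substrate as relative luminescence.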

[26] = system: HL-60; experiment: Induction of apoptosis in human HL60 cells assessed as increase of caspase 8 activity at 5 uM after 8 to 18 hrs by luminometric assay; type: functional, cell-based; in short: as §5
[27] = system: HL-60; experiment: Induction of apoptosis in human HL60 cells assessed as increase of caspase 8 activity at 5 uM after 12 hrs by luminometric assay; type: functional, cell-based; in short: as §4
[28] = system: HL-60; experiment: Induction of apoptosis in human HL60 cells assessed as increase of caspase 9 activity at 5 uM after 12 hrs by luminometric assay; type: functional, cell-based; in short: as §5
[29] = system: HL-60; experiment: Induction of apoptosis in human HL60 cells assessed as increase of caspase 8 activity at 5 uM after 24 hrs by luminometric assay; type: functional, cell-based; in short: as §4
[30] = system: HL-60; experiment: Induction of apoptosis in human HL60 cells assessed as increase of caspase 3 activity at 5 uM after 18 hrs by luminometric assay; type: functional, cell-based; in short: as §4
[31] = system: 518A2; experiment: Induction of apoptosis in human 518A2 cells assessed as increase of caspase 3 activity at 5 uM after 8 hrs by luminometric assay; type: functional, cell-based; in short: as §4
[32] = system: 518A2; experiment: Induction of apoptosis in human 518A2 cells assessed as increase of caspase 8 activity at 5 uM after 6 hrs by luminometric assay; type: functional, cell-based; in short: as §4

Structure (SMILES) | pIC50 [1] | Activity [2] [%] | Activity [3] [%] | Activity [4] [%] | pIC50 [5] | pIC50 [6] | Activity [7] [%] | pIC50 [8] | pIC50 [9] | pIC50 [10] | pIC50 [11] | Activity [12] [%] | pIC50 [13] | pIC50 [14] | pIC50 [15] | pIC50 [16] | Activity [17] [%] | Activity [18] [%] | pIC50 [19] | Activity [20] [%] | also measured
COc1cccc2c1C(=O)c1c(O)c3c(c(O)c1C2=O)C[C@@](O)(/C(CO)=N/NC(=O)CCCCC(=O)O[C@@H]1C[C@H](C)CC[C@H]1C(C)C)C[C@@H]3O[C@H]1C[C@H](N)[C@H](O)[C@H](C)O1.Cl | 4.63 | 1.5 | 79 | 5.7 | 6.38 | 6.49 | 93 | 5.62 | 6.48 | 5.92 | 5.17 | 1 | 5.33 | 4.46 | 6.48 | 6.41 | 66 | 82 | < 4.00 | 2.2 | –
COc1cccc2c1C(=O)c1c(O)c3c(c(O)c1C2=O)C[C@@](O)(/C(CO)=N/NC(=O)CCCCCCCCCCC(=O)O[C@H]1C[C@H]2CC[C@]1(C)C2(C)C)C[C@@H]3O[C@H]1C[C@H](N)[C@H](O)[C@H](C)O1.Cl | 4.62 | 3.8 | 73 | 7.9 | 6.64 | 6.72 | 78 | 5.74 | 6.72 | 6.24 | 5.20 | 1.8 | 5.42 | 4.68 | 6.89 | 6.64 | 65 | 66 | 4.16 | 2.7 | –
COc1cccc2c1C(=O)c1c(O)c3c(c(O)c1C2=O)C[C@@](O)(/C(CO)=N/NC(=O)CCCCCCCC(=O)O[C@@H]1C[C@H](C)CC[C@H]1C(C)C)C[C@@H]3O[C@H]1C[C@H](N)[C@H](O)[C@H](C)O1.Cl | 4.66 | 1.3 | 72 | 6.8 | 6.29 | 6.34 | 84 | 5.37 | 6.31 | 6.09 | 4.99 | 1 | 5.14 | 4.67 | 6.43 | 6.40 | 68 | 83 | 4.10 | 1.4 | –
CC/C=C\C/C=C\C/C=C\CCCCCCCC(=O)N/N=C(\CO)[C@]1(O)Cc2c(O)c3c(c(O)c2[C@@H](O[C@H]2C[C@H](N)[C@H](O)[C@H](C)O2)C1)C(=O)c1c(OC)cccc1C3=O.Cl [DOXORUBICIN LINOLENOYLHYDRAZONE HYDROCHLORIDE] | 4.85 | 45.1 | 96 | 3 | 6.49 | 6.85 | 103 | 5.44 | 5.92 | 5.13 | 5.24 | 1 | 5.37 | 4.69 | 6.09 | 5.29 | 71 | 120 | 4.39 | 2.9 | Activity [21]: Active; Activity [22]: Active; Activity [23]: Active; Activity [24]: Active; Activity [25]: inactive; Activity [26]: Active
CCCCC/C=C\C/C=C\CCCCCCCC(=O)N/N=C(\CO)[C@]1(O)Cc2c(O)c3c(c(O)c2[C@@H](O[C@H]2C[C@H](N)[C@H](O)[C@H](C)O2)C1)C(=O)c1c(OC)cccc1C3=O.Cl [DOXORUBICIN LINOLEYLHYDRAZONE HYDROCHLORIDE] | 4.71 | 2.3 | 97 | 1.4 | 5.74 | 5.80 | 88 | 5.00 | 5.55 | 5.54 | 4.39 | 0.4 | 4.69 | 4.73 | 5.42 | 5.25 | 87 | 80 | 4.53 | 1.6 | –
COc1cccc2c1C(=O)c1c(O)c3c(c(O)c1C2=O)C[C@@](O)(/C(CO)=N/NC(=O)CC(=O)O[C@@H]1C[C@H](C)CC[C@H]1C(C)C)C[C@@H]3O[C@H]1C[C@H](N)[C@H](O)[C@H](C)O1.Cl [DOXORUBICIN MENTHOXYCARBONYLACETYLHYDRAZONE HYDROCHLORIDE] | 4.99 | 16.2 | 61 | 11.2 | 6.27 | 6.85 | 76 | 5.57 | 6.59 | 6.15 | 5.08 | 3.8 | 5.42 | 4.74 | 6.64 | 6.24 | 36 | 93 | 4.75 | 3 | Activity [27]: Active; Activity [28]: Active; Activity [22]: Active; Activity [23]: Active; Activity [29]: Active; Activity [30]: Active; Activity [24]: Active; Activity [31]: Active; Activity [32]: Active
CCCCCCCC/C=C\CCCCCCCC(=O)N/N=C(\CO)[C@]1(O)Cc2c(O)c3c(c(O)c2[C@@H](O[C@H]2C[C@H](N)[C@H](O)[C@H](C)O2)C1)C(=O)c1c(OC)cccc1C3=O.Cl [DOXORUBICIN OLEYLHYDRAZONE HYDROCHLORIDE] | 4.90 | 4.4 | 99 | 4 | 6.41 | 6.38 | 103 | 5.18 | 6.25 | 6.17 | 4.84 | 0.6 | 5.21 | 4.75 | 6.25 | 5.92 | 104 | 96 | 4.49 | 2.8 | –

— ChEMBL document CHEMBL1157852, “Modulation of doxorubicin activity in cancer cells by conjugation with fatty acyl and terpenyl hydrazones” (Eur J Med Chem, 2010)
